The other results are listed elsewhere or left out. A number with no mark means an inactive call.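 How the source made its calls: active means percent inhibition of p97 ATPase above a set limit, the primary screen's mean plus 3 SD (cut at about 15% in these data); inactive means the rest.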
Target: Transitional endoplasmic reticulum ATPase (Homo sapiens) (UniProt P55072)
Experiment: p97 ATPase inhibitors, retest, confirmation, biochemical (AID 1517);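 further: 0% = DMSO wells and 100% = wells lacking p97 protein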
Details: recombinant p97 ATPase, Kinase-Glo ATP luminescence; at 8 µM; hits give high values
Method in brief: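 Assay system: recombinant p97 ATPase; Medium: Tris/MgCl2/EDTA/DTT buffer, pH 8.0; Times: 30 min compound–enzyme preincubation at 25 °C, then 3 h ATP reaction; Detection: Kinase-Glo luminescence.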

Transitional endoplasmic reticulum ATPase (Homo sapiens), sequence (P55072 whole entry, looked up): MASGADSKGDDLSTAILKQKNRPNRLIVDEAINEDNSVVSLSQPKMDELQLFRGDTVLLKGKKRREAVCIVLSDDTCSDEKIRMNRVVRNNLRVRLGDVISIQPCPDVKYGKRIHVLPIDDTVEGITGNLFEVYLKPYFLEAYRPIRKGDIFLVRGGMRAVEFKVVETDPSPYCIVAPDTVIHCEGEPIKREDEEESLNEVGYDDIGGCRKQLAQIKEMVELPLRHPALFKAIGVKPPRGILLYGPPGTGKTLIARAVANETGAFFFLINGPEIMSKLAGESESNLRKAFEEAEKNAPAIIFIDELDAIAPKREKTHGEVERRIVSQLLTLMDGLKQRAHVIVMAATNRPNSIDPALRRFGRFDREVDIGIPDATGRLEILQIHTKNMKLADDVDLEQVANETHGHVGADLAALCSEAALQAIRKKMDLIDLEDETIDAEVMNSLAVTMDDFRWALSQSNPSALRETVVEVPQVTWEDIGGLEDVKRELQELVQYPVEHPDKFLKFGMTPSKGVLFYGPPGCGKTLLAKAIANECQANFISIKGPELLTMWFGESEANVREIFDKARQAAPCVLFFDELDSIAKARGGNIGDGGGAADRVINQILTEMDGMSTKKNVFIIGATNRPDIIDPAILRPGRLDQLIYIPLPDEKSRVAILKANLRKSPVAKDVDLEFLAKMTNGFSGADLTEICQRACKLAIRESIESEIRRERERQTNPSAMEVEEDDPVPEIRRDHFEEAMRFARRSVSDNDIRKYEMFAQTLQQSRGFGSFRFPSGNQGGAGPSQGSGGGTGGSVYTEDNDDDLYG

O=c1[nH]c(CN2CC=C(c3ccccc3)CC2)nc2scc(-c3cccs3)c12
inhibition: 10.8%
